# Active and inactive are the calls of the source. No cut-off for these calls is given here.
# Tests used:
# [1] = target: [Pyruvate dehydrogenase (acetyl-transferring)] kinase isozyme 4, mitochondrial (Homo sapiens, UniProt Q16654); assay: Inhibition of PDK4 in HEK293T cells assessed as reduction in PDHE1alpha phosphorylation at Ser-300 residue by measuring phosphorylated PDHE1alpha level at 10 uM after 24 hrs by Western blot analysis; format: cell-based
# Outline: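 HEK293T cells grown in high-glucose DMEM with 10% FBS at 37 °C, 5% CO2. Medium renewed after 24 h, then cells exposed to compound for 24 h and lysed. 20 μg protein per lane Western blotted with antibodies to phospho-PDHE1α Ser232, Ser293 and Ser300 and to total PDHE1α. Band intensity quantified relative to control; triplicate.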
# CYP3A = CYP3A (Homo sapiens, UniProt P08684+P20815+P24462+Q9HB55); assay: Inhibition of CYP3A in human liver microsomes assessed as reduction in midazolam 1'-hydroxylation by tandem mass spectrometry analysis; format: ADME; settings: probe midazolam (1'-hydroxylation)
# Outline: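 Pooled human liver microsomes; test compound at final 0–50 μM in a cocktail incubation with probe substrates: midazolam 1′-hydroxylation (CYP3A), SN-38 glucuronidation (UGT1A1), trifluoperazine N-glucuronidation (UGT1A4), mycophenolic acid glucuronidation (UGT1A9), naloxone 3-glucuronidation (UGT2B7). Metabolites measured by tandem MS; IC50 determined; duplicate.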
# L929 = assay: Cytotoxicity against mouse L929 cells; format: cell-based
# CHO-K1 = assay: Cytotoxicity against CHOK1 cells; format: cell-based; settings: Cricetulus griseus
# [2] = Tmax in rat at 10 mg/kg, po; format: ADME, organism-based; settings: in vivo
# [3] = AUC (0 to infinity) in rat at 10 mg/kg, po; format: ADME, organism-based; design: dose 10 mg/kg, route oral, time infinity; settings: in vivo
# Outline: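 Male rats given a single dose, 5 mg/kg intravenously or 10 mg/kg orally. Plasma PK parameters were reported as mean ± SD: AUCt, AUC∞, Cmax, Tmax, T1/2, CL, Vss and oral bioavailability F.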
# [4] = Oral bioavailability in rat at 10 mg/kg; format: ADME, organism-based; settings: in vivo
# Mast cell = assay: Inhibition of degranulation in IgE-labeled bone marrow-derived mast cells (unknown origin) assessed as reduction in beta-hexosaminidase release by measuring absorbance at 20 uM preincubated for 1 hr followed by HSA stimulation and measured after 15 mins (reference value: 0.26 +/- 0.025); format: functional
# Mus musculus = assay: Antiallergic activity in mouse model of IgE/antigen-stimulated passive cutaneous anaphylaxis assessed as Evans blue exudation at 50 mg/kg, ip administered as single dose for 1 hr treated at 24 hrs post anti-DNP IgE treatment followed by DNP-HSA/Evans blue addition and measured after 1 hr (reference value: 149 +/- 16.9 ug/ml); format: functional
# [5] = target: Cellular tumor antigen p53 (Homo sapiens) (UniProt P04637); assay: Induction of p53 phosphorylation at Ser-15 residue in human RKO cells after 24 hrs by Western blot analysis; format: cell-based
# Outline: (§1)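 HCT116 and RKO cells given a range of compound doses for 24 h; lysates probed by Western blot for apoptosis-related proteins (p53, BAX, BCLxL).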
# RKO [6] = assay: Induction of apoptosis in human RKO cells assessed as decrease in Bcl-XL expression at 10 to 50 uM after 24 hrs by Western blot analysis; format: functional, cell-based; outline: as §1
# HCT-116 [7] = assay: Induction of apoptosis in human HCT116 cells after 24 hrs by Annexin V/propidium iodide staining based flow cytometry; format: functional, cell-based
# HCT-116 [8] = assay: Induction of apoptosis in human HCT116 cells assessed as live cells at 10 uM after 24 hrs by Annexin V/propidium iodide staining based flow cytometry (reference value: 84.4%); format: functional
# HCT-116 [9] = assay: Induction of apoptosis in human HCT116 cells assessed as late apoptotic cells at 10 uM after 24 hrs by Annexin V/propidium iodide staining based flow cytometry (reference value: 8.36%); format: functional
# HCT-116 [10] = assay: Induction of apoptosis in human HCT116 cells assessed as live cells at 25 uM after 24 hrs by Annexin V/propidium iodide staining based flow cytometry (reference value: 84.4%); format: functional
# HCT-116 [11] = assay: Induction of apoptosis in human HCT116 cells assessed as necrotic cells at 50 uM after 24 hrs by Annexin V/propidium iodide staining based flow cytometry (reference value: 2.92%); format: functional
# HCT-116 [12] = assay: Induction of apoptosis in human HCT116 cells assessed as late apoptotic cells at 25 uM after 24 hrs in presence of oxaliplatin by Annexin V/propidium iodide staining based flow cytometry (reference value: 14.2%); format: functional
# HCT-116 [13] = assay: Cell cycle arrest in human HCT116 cells assessed as accumulation at G2/M phase at 25 uM after 24 hrs propidium iodide staining based flow cytometry (reference value: 22.2%); format: functional
# Outline: (§2)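 HCT116 and RKO cells were treated with compound alone or with oxaliplatin for 24 h before harvest. Cells were stained with propidium iodide, and DNA content was analysed by flow cytometry. Cell-cycle phase populations, including sub-G1, are given as percentages.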
# HCT-116 [14] = assay: Cell cycle arrest in human HCT116 cells assessed as accumulation at sub-G1 phase at 50 uM after 24 hrs propidium iodide staining based flow cytometry (reference value: 17.8%); format: functional; outline: as §2
# HCT-116 [15] = assay: Cell cycle arrest in human HCT116 cells assessed as accumulation at G1/G0 phase at 50 uM after 24 hrs propidium iodide staining based flow cytometry (reference value: 42%); format: functional; outline: as §2
# HCT-116 [16] = assay: Cell cycle arrest in human HCT116 cells assessed as accumulation at sub-G1 phase at 25 uM after 24 hrs in presence of oxaliplatin propidium iodide staining based flow cytometry (reference value: 25.1%); format: functional; outline: as §2
# HCT-116 [17] = assay: Cell cycle arrest in human HCT116 cells assessed as accumulation at S phase at 25 uM after 24 hrs in presence of oxaliplatin propidium iodide staining based flow cytometry (reference value: 5.4%); format: functional; outline: as §2
# RKO [18] = assay: Induction of apoptosis in human RKO cells assessed as early apoptotic cells at 10 uM after 24 hrs by Annexin V/propidium iodide staining based flow cytometry (reference value: 9.62%); format: functional
# RKO [19] = assay: Induction of apoptosis in human RKO cells assessed as live cells at 25 uM after 24 hrs by Annexin V/propidium iodide staining based flow cytometry (reference value: 82.4%); format: functional
# RKO [20] = assay: Induction of apoptosis in human RKO cells assessed as late apoptotic cells at 50 uM after 24 hrs by Annexin V/propidium iodide staining based flow cytometry (reference value: 7.42%); format: functional
# RKO [21] = assay: Induction of apoptosis in human RKO cells assessed as live cells at 25 uM after 24 hrs in presence of oxaliplatin by Annexin V/propidium iodide staining based flow cytometry (reference value: 86.4%); format: functional
# RKO [22] = assay: Induction of apoptosis in human RKO cells assessed as late apoptotic cells at 25 uM after 24 hrs in presence of oxaliplatin by Annexin V/propidium iodide staining based flow cytometry (reference value: 7.02%); format: functional
# RKO [23] = assay: Cell cycle arrest in human RKO cells assessed as accumulation at G2/M phase at 50 uM after 24 hrs propidium iodide staining based flow cytometry (reference value: 23.3%); format: functional; outline: as §2
# RKO [24] = assay: Cell cycle arrest in human RKO cells assessed as accumulation at G1/G0 phase at 25 uM after 24 hrs in presence of oxaliplatin propidium iodide staining based flow cytometry (reference value: 44.3%); format: functional; outline: as §2
# RKO [25] = assay: Cell cycle arrest in human RKO cells assessed as accumulation at G2/M phase at 25 uM after 24 hrs in presence of oxaliplatin propidium iodide staining based flow cytometry (reference value: 39.2%); format: functional; outline: as §2
# [Pyruvate dehydrogenase (acetyl-transferring)] kinase isozyme 4, mitochondrial, sequence (Q16654 whole entry, looked up): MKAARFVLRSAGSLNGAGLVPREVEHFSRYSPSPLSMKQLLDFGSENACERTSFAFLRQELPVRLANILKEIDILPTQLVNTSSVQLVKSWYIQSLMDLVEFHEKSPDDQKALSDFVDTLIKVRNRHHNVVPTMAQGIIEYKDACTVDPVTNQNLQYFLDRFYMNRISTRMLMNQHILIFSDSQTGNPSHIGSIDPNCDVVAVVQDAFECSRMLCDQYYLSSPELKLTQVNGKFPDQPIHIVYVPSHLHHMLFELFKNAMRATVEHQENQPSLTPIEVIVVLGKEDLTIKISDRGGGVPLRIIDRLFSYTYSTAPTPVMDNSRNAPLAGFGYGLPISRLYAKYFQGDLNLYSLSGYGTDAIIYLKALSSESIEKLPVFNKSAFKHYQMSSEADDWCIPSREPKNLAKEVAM
# Cellular tumor antigen p53 (Homo sapiens), sequence (P04637 whole entry, looked up): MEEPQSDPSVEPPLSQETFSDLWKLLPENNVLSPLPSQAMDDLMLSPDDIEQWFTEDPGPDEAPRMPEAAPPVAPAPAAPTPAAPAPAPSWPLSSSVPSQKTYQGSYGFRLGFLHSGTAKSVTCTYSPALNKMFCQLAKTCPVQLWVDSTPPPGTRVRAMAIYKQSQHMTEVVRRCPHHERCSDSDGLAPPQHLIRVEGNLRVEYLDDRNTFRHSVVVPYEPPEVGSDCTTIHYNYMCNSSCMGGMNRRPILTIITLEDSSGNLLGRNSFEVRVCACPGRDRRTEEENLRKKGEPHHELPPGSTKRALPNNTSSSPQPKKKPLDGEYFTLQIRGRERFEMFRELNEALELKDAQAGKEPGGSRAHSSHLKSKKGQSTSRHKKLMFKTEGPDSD
smiles,measurement,setting,value
Cl.O=C1c2ccccc2C(=O)c2c1cccc2-c1cnn(C2CCNCC2)c1,fold change (FC),[1],0.26
same,IC50,CYP3A,36.6 µM
same,IC50,L929,35.8 µM
same,IC50,CHO-K1,36 µM
same,Tmax,[2],6 h
same,AUC(0-inf),[3],18500 ng·h/mL
same,bioavailability,[4],63.6%
same,OD,Mast cell,0.126
same,Activity,Mus musculus,49.9 µg/mL
same,Activity,[5],Dose-dependent effect
same,Activity,RKO [6],Active
same,Activity,HCT-116 [7],Dose-dependent effect
same,Activity,HCT-116 [8],77.9%
same,Activity,HCT-116 [9],7.1%
same,Activity,HCT-116 [10],49.4%
same,Activity,HCT-116 [11],20.2%
same,Activity,HCT-116 [12],21.8%
same,Activity,HCT-116 [13],37.1%
same,Activity,HCT-116 [14],78.2%
same,Activity,HCT-116 [15],11.2%
same,Activity,HCT-116 [16],36%
same,Activity,HCT-116 [17],12.7%
same,Activity,RKO [18],5.2%
same,Activity,RKO [19],36.7%
same,Activity,RKO [20],49%
same,Activity,RKO [21],36.8%
same,Activity,RKO [22],33.8%
same,Activity,RKO [23],2.8%
same,Activity,RKO [24],8.2%
same,Activity,RKO [25],19.2%

# Source: ChEMBL document CHEMBL4330127, “Discovery of Novel Pyruvate Dehydrogenase Kinase 4 Inhibitors for Potential Oral Treatment of Metabolic Diseases” (J Med Chem, 2019)
